Source: ChEMBL document CHEMBL1142137 (Antimicrob Agents Chemother, 2007)
Converted amounts (≈) assume the structure as drawn.

Key:
Mus musculus [1] = assay: T>MIC in leukopenic mouse with renal failure at 15 mg/kg, sc; assay type: ADME, organism-based; parameters: dose 15 mg/kg, route subcutaneous; conditions: in vivo
Streptococcus pneumoniae [2] = assay: Antibacterial activity against penicillin-susceptible Streptococcus pneumoniae P-52181
Streptococcus pneumoniae [3] = assay: Antibacterial activity against penicillin-resistant Streptococcus pneumoniae P-54988; assay type: functional
Method in brief: (§1)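 Tube dilution in Mueller-Hinton infusion broth with 5% sterile horse serum, using twofold antibiotic dilutions. Tubes were incubated 18 h at 37°C in 10% CO2-air. MIC was the lowest concentration with no turbidity visible to the naked eye.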

Mus musculus [4] = assay: Effect on survival of Swiss mouse infected with penicillin-resistant Streptococcus pneumoniae P-12698 at 25 mg/kg, sc; assay type: functional; conditions: route subcutaneous
Method in brief: (§2)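 Female Swiss albino mice, 6-7 weeks old, made leukopenic with cyclophosphamide 150 mg/kg ip daily ×3 from 4 days before challenge. Renal failure from one uranyl nitrate 6 mg/kg ip dose 4 days before challenge. Intratracheal inoculum of ~10^7 log-phase CFU under pentobarbital. […] 12-15 mice/group; deaths recorded daily for 10 days; Mantel-Haenszel comparison.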

Mus musculus [5] = assay: Effect on survival of Swiss mouse infected with penicillin-resistant Streptococcus pneumoniae P-12698 at 15 mg/kg, sc; assay type: functional; conditions: route subcutaneous; method in brief: as §2
[6] = AUC in leukopenic mouse with renal failure at 7 mg/kg, sc; assay type: ADME, organism-based; parameters: dose 7 mg/kg, route subcutaneous; conditions: plasma
Method in brief: (§3)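 Uninfected female Swiss mice (6-7 weeks) made leukopenic with cyclophosphamide (150 mg/kg i.p. […] from 4 days pre-challenge) and given uranyl nitrate 6 mg/kg i.p. once, 4 days earlier. […] AUC0-24 by trapezoid method from one-compartment fit.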

[7] = Cmax in leukopenic mouse with renal failure at 25 mg/kg, sc after 0.5 hrs; assay type: ADME, organism-based; parameters: dose 25 mg/kg, route subcutaneous; conditions: in vivo
[8] = Half life in human at 1 g, po; assay type: ADME, organism-based; conditions: in vivo
[9] = AUC in human at 1 g, po; assay type: ADME, organism-based; conditions: plasma
Mus musculus [10] = assay: Effect on survival of Swiss mouse infected with penicillin-resistant Streptococcus pneumoniae P-54988 at 15 mg/kg, sc; assay type: functional; conditions: route subcutaneous; method in brief: as §2
[11] = Half life in leukopenic mouse with renal failure at 15 mg/kg, sc; assay type: ADME, organism-based; parameters: dose 15 mg/kg, route subcutaneous; conditions: in vivo
Method in brief: (§4)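 Terminal t1/2 = ln 2/kel, kel from least-squares slope of linear portions of log concentration-time curve; data fitted to one-compartment open model, zero-order absorption, first-order elimination.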

[12] = Half life in leukopenic mouse with renal failure at 25 mg/kg, sc; assay type: ADME, organism-based; parameters: dose 25 mg/kg, route subcutaneous; conditions: in vivo; method in brief: as §4
[13] = Cmax in leukopenic mouse with renal failure at 15 mg/kg, sc after 0.5 hrs; assay type: ADME, organism-based; parameters: dose 15 mg/kg, route subcutaneous; conditions: in vivo
[14] = Cmax in leukopenic mouse with renal failure at 7 mg/kg, sc after 0.5 hrs; assay type: ADME, organism-based; parameters: dose 7 mg/kg, route subcutaneous; conditions: in vivo
Mus musculus [15] = assay: Effect on survival of Swiss mouse infected with penicillin-susceptible Streptococcus pneumoniae P-52181 at 15 mg/kg, sc
Mus musculus [16] = assay: Effect on survival of Swiss mouse infected with penicillin-resistant Streptococcus pneumoniae P-15986 at 15 mg/kg, sc; assay type: functional; conditions: route subcutaneous; method in brief: as §2
Mus musculus [17] = assay: T>MIC in leukopenic mouse with renal failure at 7 mg/kg, sc; assay type: ADME, organism-based; parameters: dose 7 mg/kg, route subcutaneous; conditions: in vivo
[18] = Half life in leukopenic mouse with renal failure at 7 mg/kg, sc; assay type: ADME, organism-based; parameters: dose 7 mg/kg, route subcutaneous; conditions: in vivo; method in brief: as §4
[19] = Cmax in human at 1 g, po after 0.5 hrs; assay type: ADME, organism-based; parameters: dose 1 g, route oral; conditions: in vivo
Streptococcus pneumoniae [20] = assay: Antibacterial activity against penicillin-resistant Streptococcus pneumoniae P-15986; assay type: functional; method in brief: as §1
Streptococcus pneumoniae [21] = assay: Antibacterial activity against penicillin-resistant Streptococcus pneumoniae P-12698; assay type: functional; method in brief: as §1
Mus musculus [22] = assay: T>MIC in leukopenic mouse with renal failure at 25 mg/kg, sc; assay type: ADME, organism-based; parameters: dose 25 mg/kg, route subcutaneous; conditions: in vivo
[23] = AUC in leukopenic mouse with renal failure at 25 mg/kg, sc; assay type: ADME, organism-based; parameters: dose 25 mg/kg, route subcutaneous; conditions: plasma; method in brief: as §3
[24] = AUC in leukopenic mouse with renal failure at 15 mg/kg, sc; assay type: ADME, organism-based; parameters: dose 15 mg/kg, route subcutaneous; conditions: plasma; method in brief: as §3

CC1(C)S[C@@H]2[C@H](NC(=O)[C@H](N)c3ccc(O)cc3)C(=O)N2[C@H]1C(=O)O [AMOXICILLIN]
T>MIC (Mus musculus [1]): 4 h | MIC (Streptococcus pneumoniae [2]): 0.03 µg/mL (≈ 0.0821 µM) | MIC (Streptococcus pneumoniae [3]): 2 µg/mL (≈ 5.47 µM) | survival at 25 mg/kg (Mus musculus [4]): 57% | survival at 15 mg/kg (Mus musculus [5]): 50% | AUC [6]: 46000 ng·h/mL | Cmax [7]: 85000 ng/mL | half-life [8]: 1.5 h | AUC [9]: 68000 ng·h/mL | survival at 15 mg/kg (Mus musculus [10]): 81% | half-life [11]: 1.6 h | half-life [12]: 1.7 h | Cmax [13]: 28000 ng/mL | Cmax [14]: 13000 ng/mL | survival at 15 mg/kg (Mus musculus [15]): 83% | survival at 15 mg/kg (Mus musculus [16]): 82% | T>MIC (Mus musculus [17]): 4 h | half-life [18]: 1.6 h | Cmax [19]: 19000 ng/mL | MIC (Streptococcus pneumoniae [20]): 4 µg/mL (≈ 10.9 µM) | MIC (Streptococcus pneumoniae [21]): 2 µg/mL (≈ 5.47 µM) | T>MIC (Mus musculus [22]): 8 h | AUC [23]: 227000 ng·h/mL | AUC [24]: 80000 ng·h/mL
